An excerpt weighted towards active compounds, which were near 3.3% of everything screened.
Lipid droplet: inhibitors of hepatocyte lipid droplet formation, primary screen, imaging, high-throughput imaging, BODIPY stain. AML12 mouse hepatocytes, oleate lipid droplets. inhibition, % at 6.5 µM. hit rate 0.4% among 240,000. AID 1656, 2009;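 active = lipid droplet intensity inhibited by at least 50%, with more than 500 cells counted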
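Assay system: AML12 hepatocytes (mouse) / Also added: 100 µM oleic acid challenge / Times: overnight treatment with compound plus oleate / Detection: high-content imaging of BODIPY-stained droplets and DAPI nuclei / Evaluation: % inhibition of lipid droplet signal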
PfM18AAP inh-1: PfM18AAP inhibitors, malaria aminopeptidase, primary screen, biochemical, QFRET, recombinant enzyme; M18 aspartyl aminopeptidase (Plasmodium falciparum 3D7); H-Glu-NHMec fluorogenic cleavage; inhibition, % at 7.35 µM; hit rate 1.2% among 290,000;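 active = inhibition above the campaign mean inhibition over all tested compounds plus 3 SD, cut at about 28% in these data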;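 note: 0% = plate median of test compound wells and 100% = 2 mM ZnCl2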
sPLA2-III inh: human group III sPLA2 inhibitors, primary screen, biochemical, QFRET, BODIPY PC-A2 liposome substrate. Group 3 secretory phospholipase A2 (Homo sapiens), Q9NZ20. QFRET BODIPY PC-A2 liposome hydrolysis, fluorescence. inhibition, % at 12.2 µM. hit rate 0.56% among 370,000;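 active = inhibition above mean plus 3 SD of compounds lying within the high and low control bounds, cut at about 19% in these data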;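 note: 0% = median of test compound wells and 100% = no enzyme DMSO wells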
m5-HT2A agonist: mouse Htr2a agonists via beta-arrestin recruitment, primary screen, cell-based, luminescence. hit rate 0.66% among 360,000. CHO-K1 mHTR2A beta-arrestin complementation; percent of 30 µM serotonin response. 5-hydroxytryptamine receptor 2A (Mus musculus), P35363. activation, % at 7.6 µM;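 active = activation above a run cutoff, the mean activation of all tested compounds plus 3 SD, cut at about 14% in these data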;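 note: 0% = plate median of compound wells and 100% = 30 µM serotonin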
Target sequence (P35363 whole entry, looked up): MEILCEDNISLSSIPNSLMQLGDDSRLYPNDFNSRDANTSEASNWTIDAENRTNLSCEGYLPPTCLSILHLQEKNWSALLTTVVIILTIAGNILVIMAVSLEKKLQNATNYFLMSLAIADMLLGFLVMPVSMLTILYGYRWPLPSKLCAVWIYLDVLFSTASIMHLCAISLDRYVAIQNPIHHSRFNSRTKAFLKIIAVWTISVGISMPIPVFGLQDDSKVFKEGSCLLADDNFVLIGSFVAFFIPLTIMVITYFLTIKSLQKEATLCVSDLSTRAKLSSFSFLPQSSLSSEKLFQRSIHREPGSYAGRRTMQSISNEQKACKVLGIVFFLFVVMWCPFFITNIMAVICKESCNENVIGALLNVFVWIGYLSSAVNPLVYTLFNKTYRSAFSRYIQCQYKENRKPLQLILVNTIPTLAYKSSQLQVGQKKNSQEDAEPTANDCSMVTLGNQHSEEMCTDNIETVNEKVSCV
NRP1-CendR mod: modulators of CendR peptide binding to NRP-1, primary screen, biochemical, fluorescence polarization, uHTS; Neuropilin-1 (Homo sapiens), O14786; FAM-RPARPAR peptide binding to NRP-1; inhibition, % at 25 µM; hit rate 0.85% among 360,000; AID 602438, 2012;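 active = inhibition or corrected inhibition above about 18%, plus a signal ratio from 0.5 to 1.5, limit read from the data, passing the limit was not always enough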
Arrestin-AP2 inh: inhibitors of beta-arrestin/AP2 binding, primary screen, biochemical, GPCR trafficking, flow cytometry | beta-arrestin 1 C-terminal peptide binding to AP2 beta2-adaptin appendage (human) | inhibition, % at 10 µM | FITC-arrestin peptide / GST-AP2 beads; AP2 beta2 appendage carries R879A mutation | hit rate 0.31% among 340,000;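 active = inhibition above a set limit, near 3 SD of compounds lacking own fluorescence, cut at about 54% in these data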;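 note: plate controls were DMSO wells for no effect and 5 µM unlabelled arrestin peptide for full effect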
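Material – AP2 appendage R879A on GSH beads · Buffer or medium – PBS with 0.05% Tween 20 and 0.1% BSA · Probe or stimulus – fluorescein-tagged arrestin peptide at 50 nM final · Incubation – compound with beads 12 min RT, then probe 1 h RT · Detection – high-throughput flow cytometry of beads, ex 488, em 535 nm · Evaluation – percent response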
PfM18AAP inh-2: PfM18AAP inhibitors, malaria aminopeptidase, confirmation, biochemical, QFRET, recombinant enzyme, triplicate. H-Glu-NHMec fluorogenic cleavage. inhibition, % at 7.35 µM. hit rate 28% among 2,400. shares compounds with PfM18AAP inh-1;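 active = mean inhibition over replicate wells above the hit cutoff set for the earlier primary screen, cut at about 29% in these data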;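 note: 0% = median of test compound wells and 100% = 2 mM ZnCl2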
CTSL1 confirm: cathepsin L1 inhibitors, retest, confirmation, counter-screen for PFM18AAP inhibitor project, biochemical, QFRET, triplicate. shares compounds with PfM18AAP inh-1. purified cathepsin L1, Z-Leu-Arg-MCA fluorescence. inhibition, % at 5.96 µM. 2,400 tested, under 10 active;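 active = average inhibition across replicates above the hit cutoff set in the earlier primary screen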;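 note: 0% = median of test compound wells and 100% = Z-Phe-Ala-diazomethylketone 1 µM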
The depositor's hits bear a star; · = no result shown.

SMILES	Lipid droplet	PfM18AAP inh-1	sPLA2-III inh	m5-HT2A agonist	NRP1-CendR mod	Arrestin-AP2 inh	PfM18AAP inh-2	CTSL1 confirm
O=C(CCC(=O)N1CCOc2ccccc21)NCCc1ccccc1	-10	-7	1	-1	-9	6	·	·
CCn1c(=N)n(CC(O)c2ccco2)c2ccccc21 (stereo not given)	0	6	6	1	2	6	·	·
O=C(NC1CCCC1)[C@@H]1CCCN1C(=O)[C@@H](NC(=O)N1CCOCC1)C1CCCCC1	·	·	6	·	·	·	·	·
CN(c1ccccc1)c1ccc(/C=N/NC(=O)CC#N)cc1	2	36*	-13	4	-15	-3	-33	9
CCOC(=O)c1cnc2c(C(=O)OC)cccc2c1NCc1ccco1	-9	41*	4	0	4	-1	-30	4
CC(=O)Nc1sc2c(c1-c1cc3ccccc3o1)CCNC2	·	·	-2	·	·	·	·	·
Cc1cc(C)nc(SCC(=O)c2ccc(O)c(O)c2)n1	-1	50*	-6	10	-25	13	28	7
Cc1cccc(C)c1NC(=O)C1(C)CN(S(C)(=O)=O)CC(=O)N1Cc1cccc(F)c1 (stereo not given)	·	·	-3	-1	-2	·	·	·
CC(Sc1ccc(S(=O)(=O)N2CCOCC2)cc1[N+](=O)[O-])C(=O)O (stereo not given)	14	33*	-1	6	-11	7	-34	-7
COc1cc(/C=N/Nc2ccc(S(N)(=O)=O)cc2[N+](=O)[O-])cc(OC)c1O	19	45*	-13	-2	13	0	13	3
N#Cc1ccc(/C=N/NC(=S)Nc2ccc(S(=O)(=O)N3CCOCC3)cc2)cc1	0	3	-6	-5	2	-22	·	·
CCOc1ccc(OCC(=O)OCC(=O)N2CCN(C(=O)c3ccco3)CC2)cc1	·	·	13	7	2	-4	·	·
Cn1c(O)c(N=NC(=O)C2COc3ccccc3O2)c2ccccc21 (stereo not given)	-3	1	1	1	3	-13	·	·
Cc1nc(N/N=C/c2ccc(O)cc2O)cc(N2CCOCC2)n1	13	49*	-13	-11	16	-12	34*	1
O=C(CN1C(=O)NC2(CCc3ccccc32)C1=O)Nc1ccc(Cl)cc1F (stereo not given)	·	·	-3	0	1	·	·	·
Oc1c(Br)cc(/C=N/Nc2ccc(Cl)nn2)cc1Br	-4	34*	11	-4	-38	1	-18	0
COCC(=O)Nc1ccc2c(c1)C(=O)N(C)[C@@H]1CC[C@@H](CC(=O)OC)O[C@H]1CO2	·	·	6	·	·	·	·	·
O=c1cc(CN2CCN(Cc3ccccc3)CC2)c2ccc(O)c(O)c2o1	·	48*	-5	-6	-4	35	9	-5
CCCCN(C(=O)c1cccc(-n2cnnn2)c1)c1c(N)n(CCCC)c(=O)[nH]c1=O	·	·	5	-2	-8	·	·	·
CCN(CCCNC(=O)C1CCC(=O)N1C1CCCC1)c1cccc(C)c1 (stereo not given)	·	54*	-5	-5	12	0	-24	6
C/C(=N\Nc1ccc([N+](=O)[O-])cc1)c1ccc(N)cc1	-11	33*	-2	-3	-70	4	-18	6
Cc1n[nH]c(=S)n1-c1cccc(Cl)c1	-2	22	8	-2	0	-18	·	·
CCC[n+]1c2ccccc2cc2ccccc21	·	47*	29*	-4	8	-13	17	3
Cc1cc(C)cc(Nc2ccc(C(=O)O)cc2N)c1	-3	41*	-3	8	18	-5	-21	-3
O=c1c2cc3c(=O)n(-c4ccccc4O)c(=O)c3cc2c(=O)n1-c1ccccc1O	-8	41*	7	5	-1	-7	-40	6
